Source: PubChem BioAssay
The list is not random: actives were taken first. Their share in the collection is about 1%.
PvdQ inh: blocks Pseudomonas aeruginosa PvdQ acylase activity; purified PvdQ acylase, fluorescence plate reader; inhibition, % at 10 µM; 340,000 compounds, 0.063% hits; AID 488965; in the data active = inhibition above about 30%, passing the limit was not always enough;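 note: 0% = vehicle neutral wells and 100% = reference inhibitor wells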
IMP-1 inh-1: blocks Pseudomonas aeruginosa IMP-1 metallo-beta-lactamase | inhibition, % at 5.6 µM | purified IMP-1, nitrocefin hydrolysis, epi-absorbance fluorescence | AID 1556 | 290,000 compounds, 0.45% hits;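 active = inhibition above the mean plus 3 SD of all compounds in the same screening run, cut at about 4.5% in these data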;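 note: 0% = IMP-1 with DMSO and 100% = DMSO wells lacking enzyme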
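System – purified recombinant IMP-1 beta-lactamase · Input – IMP-1 dispensed at 0.2 nM · Timing – 15 min preincubation plus 25 min reaction at 25 °C · Signal – Epi-absorbance fluorescence, 480 nm excitation, 530 nm emission · Measure – percent IMP-1 inhibition derived from blank-referenced optical density · Controls – Enzyme-plus-DMSO low control, enzyme-free DMSO high control · Replication – singlicate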
VIM-2 inh: inhibitors of Pseudomonas aeruginosa VIM-2 metallo-beta-lactamase; inhibition, % at 5.6 µM; 290,000 compounds, 0.89% hits; purified VIM-2, nitrocefin hydrolysis, epi-absorbance fluorescence;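 active = inhibition above the mean of all tested compounds plus 3 SD, cutoff set per screening run, cut at about 7.5% in these data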;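 note: red hydrolysis product quenches plate fluorescence so inhibitors raise well fluorescence; 0% = enzyme with DMSO and 100% = DMSO without enzyme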
DNA FID counter: displaces DNA intercalator in HCV helicase counter-screen; AID 1845; inhibition, % at 7.9 µM; 290,000 compounds, 0.17% hits; DNA fluorescent intercalator displacement, fluorescence; in the data active = inhibition above about 37%;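 note: 0% = vehicle and 100% = reference compound; higher means more ethidium bromide displaced from hairpin DNA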
RAD54 inh: blocks human RAD54 Holliday junction branch migration; inhibition, % at 10.4 µM; 360,000 compounds, 0.14% hits; AID 602329; FAM/BHQ fluorescence;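 active = mean normalized replicate activity at least 40 and at least half of replicates scoring 40 or more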;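 note: 0% = median of neutral control wells and 100% = median of positive control wells; inhibitors cause a drop in the FAM fluorescence signal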
Target sequence (Q92698 whole entry, looked up): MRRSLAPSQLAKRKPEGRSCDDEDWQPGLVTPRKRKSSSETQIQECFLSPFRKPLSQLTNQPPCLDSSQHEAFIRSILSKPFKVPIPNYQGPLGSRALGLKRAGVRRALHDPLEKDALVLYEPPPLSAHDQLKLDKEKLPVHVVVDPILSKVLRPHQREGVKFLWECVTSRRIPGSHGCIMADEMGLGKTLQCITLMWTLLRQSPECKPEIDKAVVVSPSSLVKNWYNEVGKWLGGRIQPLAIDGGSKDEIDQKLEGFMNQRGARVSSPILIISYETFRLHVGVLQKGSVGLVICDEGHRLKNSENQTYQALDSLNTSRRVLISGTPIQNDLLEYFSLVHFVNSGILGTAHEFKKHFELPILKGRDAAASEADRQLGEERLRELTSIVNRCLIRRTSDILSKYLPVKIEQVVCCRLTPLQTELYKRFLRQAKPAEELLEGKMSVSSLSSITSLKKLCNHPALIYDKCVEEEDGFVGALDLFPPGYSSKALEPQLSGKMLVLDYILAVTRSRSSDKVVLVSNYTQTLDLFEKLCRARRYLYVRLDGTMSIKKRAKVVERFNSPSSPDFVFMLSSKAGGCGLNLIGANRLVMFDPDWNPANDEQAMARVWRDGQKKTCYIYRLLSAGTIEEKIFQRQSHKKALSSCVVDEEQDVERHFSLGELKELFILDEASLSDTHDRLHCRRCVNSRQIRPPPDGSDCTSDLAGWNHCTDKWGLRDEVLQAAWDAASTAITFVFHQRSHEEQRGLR
IMP-1 inh-2: IMP-1 inhibition, counter-screen for VIM-2 inhibitors. inhibition, % at 5.6 µM. purified IMP-1, nitrocefin hydrolysis, epi-absorbance fluorescence. AID 1856. shares compounds with VIM-2 inh. 1,300 tested, under 10 active; call rule not given here;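 note: 0% = enzyme with vehicle and 100% = vehicle without enzyme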
VIM-2 FRET ctr: VIM-2 FRET inhibition, artifact counter-screen; shares compounds with VIM-2 inh; purified VIM-2, CCF2 FRET substrate hydrolysis; inhibition, % at 5.6 µM; 1,300 compounds, 23% hits; AID 1857;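 active = inhibition above the mean of all tested compounds plus 3 SD, cut at about 19% in these data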;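 note: 0% = VIM-2 plus DMSO and 100% = no enzyme wells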
TEM-1 counter: TEM-1 inhibition, counter-screen for VIM-2 inhibitors. inhibition, % at 5.6 µM. 1,300 compounds, 3% hits. Purified TEM-1, nitrocefin hydrolysis, epi-absorbance fluorescence. AID 1866. shares compounds with VIM-2 inh;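 active = inhibition above that campaign's mean inhibition plus 3 SD, cut at about 0.46% in these data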;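 note: 0% = TEM-1 with DMSO and 100% = TEM-1 with 100 µM potassium clavulanate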
VIM-2 inh conf: confirmation of P. aeruginosa VIM-2 metallo-beta-lactamase inhibitors; shares compounds with VIM-2 inh; purified VIM-2, nitrocefin hydrolysis, epi-absorbance; inhibition, % at 5.6 µM; 1,300 compounds, 96% hits; AID 2187;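 active = inhibition of the VIM-2 beta-lactamase enzyme above about 11% from the earlier first-round screen, limit read from the data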;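 note: 0% = VIM-2 with DMSO and 100% = buffer wells without enzyme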
Rad54 DNA ctr: binds DNA, flagging false Rad54 inhibitor hits. shares compounds with RAD54 inh. Acridine orange-DNA displacement, fluorescence polarization, 20 min. 460 compounds, 8% hits. AC50, µM (titrated, usually from 35 µM), without a hit: at the highest dose activity change, negative = DNA binding;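 active = signal drop giving an AC50 within twice the top valid tested concentration of each sample, actives reach about 35 µM in these data; inactive = activity opposite to expected, plus the rest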;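 note: polarization loss reports compound binding to salmon sperm DNA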
An asterisk follows results filed as active; nt = not tested or not shown.

SMILES	PvdQ inh	IMP-1 inh-1	VIM-2 inh	DNA FID counter	RAD54 inh	IMP-1 inh-2	VIM-2 FRET ctr	TEM-1 counter	VIM-2 inh conf	others
Cc1cc(OCC(=O)NC(Cc2ccc(Cl)cc2)C(=O)O)c2c3c(c(=O)oc2c1)CCC3 (centres undefined)	-13	-1	19*	5	-14	-4	33*	-7	19*
COC(=O)[C@@H]1[C@@H](CO)[C@@H]2Cn3c(cccc3=O)[C@H]1N2C(=O)C1CCCC1	nt	nt	nt	nt	-1	nt	nt	nt	nt
O=C(Cc1cccnc1)N1CCCCN2[C@H](CO)[C@@H](c3ccc(/C=C/c4ccccc4)cc3)[C@@H]2C1	nt	nt	nt	nt	3	nt	nt	nt	nt
Cc1cc(OC(C)C(=O)NCC(O)c2ccccc2)c2c3c(c(=O)oc2c1)CCC3 (centres undefined)	6	0	3	-35	-4	nt	nt	nt	nt
CC(C)NC(=O)N1[C@@H]2c3ccc(-c4cccc(C(=O)N(C)C)c4)c(=O)n3C[C@H]1[C@H](CO)[C@H]2C(=O)O	nt	nt	nt	nt	-6	nt	nt	nt	nt
O=C(O)[C@H]1[C@H](CO)[C@H]2Cn3c(ccc(-c4ccc(F)cc4)c3=O)[C@@H]1N2CC1CCCCC1	nt	nt	nt	nt	1	nt	nt	nt	nt
Cc1cc(OC(C)C(=O)NCc2ccncc2)c2c3c(c(=O)oc2c1)CCCC3 (centres undefined)	7	3	26*	-34	-3	-2	-4	-9	32*
COc1ccc(Cl)cc1N=Cc1c(O)n(C)c(=O)n(C)c1=O	-2	-1	13*	-7	nt	-2	-2	-5	21*
O=C(NC1CN2CCC1CC2)c1cc(Cl)c([N+](=O)[O-])c2nc[nH]c12 (centres undefined)	-7	-2	10*	22	56*	nt	nt	nt	nt	Rad54 DNA ctr=-12%
O=c1c2ccccc2[se]n1-c1ccccc1	-1	-2	27*	-1	-4	-3	-87	-10	42*
CC=Cc1ccc2n(c1=O)C[C@H]1[C@H](CO)[C@@H](C(=O)N(C)C)N[C@@H]21 (mixture of isomers)	nt	nt	nt	nt	-11	nt	nt	nt	nt
O=C1C(=O)c2ccccc2-c2ccccc21	0	1	17*	11	3	-5	-5	-4	18*
Cc1cc(OCC(=O)N[C@H](C(=O)O)c2ccccc2)c2c3c(c(=O)oc2c1)CCC3	-1	-2	17*	-19	-16	-3	26*	-7	21*
CCOc1ccc(NC(=O)c2c(O)[nH]c(=O)[nH]c2=O)cc1	-11	nt	nt	nt	16	nt	nt	nt	nt
O=C1NC(=O)C(=Cc2ccc(-c3ccc(Cl)cc3)o2)C(=O)N1	19	3	2	-3	6	nt	nt	nt	nt
O=C1NC(=O)C(=Cc2ccc(-c3ccc(S(=O)(=O)N4CCOCC4)cc3)o2)C(=O)N1	-13	5.4*	-1	10	-16	nt	nt	nt	nt
CN1C(=O)/C(=C\c2ccc(N3CCCCCC3)cc2)C(=O)NC1=S	-9	0	0	-5	nt	nt	nt	nt	nt
C/C=C/c1ccc([C@@H]2[C@@H](CO)N3CCCCN(C(=O)Cc4cccnc4)C[C@@H]23)cc1	nt	nt	nt	nt	-2	nt	nt	nt	nt
CN1CCN(c2ccc(NC(=O)Oc3ccccc3)cc2)CC1	4	-5	29*	18	38	-5	-4	-6	24*
O=C(O)[C@@H]1[C@@H](CO)[C@@H]2Cn3c(ccc(-c4cncnc4)c3=O)[C@H]1N2C(=O)NC1CCCC1	nt	nt	nt	nt	-2	nt	nt	nt	nt
C=CCn1c(O)c(C(C)=NCCCn2ccnc2)c(=O)[nH]c1=O	-4	-2	58*	-4	nt	-3	-2	-6	78*
CCOC(=O)c1c(C)n(CCN2CCN(C)CC2)c2ccc(OC)cc12	-16	-1	61*	16	39	0	2	0	80*
COc1cc2c(cc1OC)-c1c(OC)c(OC)cc3c1[C@H](C2)N(C)CC3	-7	-4	3	9	91*	nt	nt	nt	nt
O=[N+]([O-])c1ccc(-c2ccccc2)c([As](=O)(O)O)c1	-11	-1	76*	-3	-6	-3	82*	-3	80*
CC(=NCCCn1ccnc1)c1c(O)n(-c2ccccc2)c(=O)[nH]c1=O	3	-4	-2	-3	nt	nt	nt	nt	nt
SMILES	PvdQ inh	IMP-1 inh-1	VIM-2 inh	DNA FID counter	RAD54 inh	IMP-1 inh-2	VIM-2 FRET ctr	TEM-1 counter	VIM-2 inh conf	others
CNc1ccc2nc3ccccc3[n+](C)c2c1	-10	-8	8.0*	-114	98*	nt	nt	nt	nt
Cc1cc(OCC(=O)N[C@@H](Cc2ccccc2)C(=O)O)c2c3c(c(=O)oc2c1)CCC3	15	-3	2	-18	-19	nt	nt	nt	nt
COC(=O)C(O)(c1ccc(NC(=O)Oc2ccccc2)cc1)C(F)(F)F (centres undefined)	3	-3	-3	2	nt	nt	nt	nt	nt
CCNCCNc1ccc([N+](=O)[O-])c2cccnc12	4	0	-2	16	56*	nt	nt	nt	nt	Rad54 DNA ctr=-21%
Cc1cc(OCC(=O)NCc2ccncc2)c2c3c(c(=O)oc2c1)CCCC3	-7	-2	40*	-34	1	-3	2	-12	52*
Cc1cc(OC(C)C(=O)NCc2ccncc2)c2c3c(c(=O)oc2c1)CCC3 (centres undefined)	-7	-3	26*	-38	-6	-3	-2	-8	42*
CCOC(=O)c1c(C)n(Cc2ccco2)c2ccc(OC)cc12	-6	-2	0	-12	2	nt	nt	nt	nt
C[n+]1c2ccccc2nc2ccc(NCCO)cc21	8	-5	7	-105	75*	nt	nt	nt	nt
COC(=O)[C@@H]1[C@@H](CO)[C@@H]2Cn3c(ccc(-c4cncnc4)c3=O)[C@H]1N2S(=O)(=O)c1ccccc1C	nt	nt	nt	nt	-11	nt	nt	nt	nt
COC(=O)[C@@H]1[C@@H](CO)[C@@H]2Cn3c(ccc(/C=C/c4ccccc4)c3=O)[C@H]1N2C(=O)C1CC1	nt	nt	nt	nt	5	nt	nt	nt	nt
O=C(Cc1cccnc1)N1CCCCN2[C@H](CO)[C@@H](c3ccc(C#CC4CC4)cc3)[C@H]2C1	nt	nt	nt	nt	-8	nt	nt	nt	nt
C/C=C/c1ccc([C@@H]2[C@H](CO)N3CCCCN(C(=O)Cc4cccnc4)C[C@@H]23)cc1	nt	nt	nt	nt	7	nt	nt	nt	nt
O=c1c2ccccc2nc(-c2ccccc2)n1-c1ccccc1	-7	-4	0	-17	3	nt	nt	nt	nt
Cc1cc(N2CCCCC2)ccc1C=C1C(=O)N(C)C(=S)N(C)C1=O	-9	7.4*	4	-11	nt	nt	nt	nt	nt
OCCNc1c2c(nc3ccccc13)CCCC2	-8	-2	-3	4	21	nt	nt	nt	nt
